WT yeast gro inh = growth inhibition of WT yeast, mitochondrial fusion screen; mitochondrial fusion phenotypic screen, WT strain; inhibition, % at 10 µM; 190,000 compounds, 2.1% hits; in the data active = inhibition above about 58%; tested in S. cerevisiae
MPTP inh = blocks calcium-induced mitochondrial swelling | isolated mouse mitochondria, Ca2+ swelling absorbance, 30 min | inhibition, % at 10 µM | 360,000 compounds, 1.4% hits | AID 602449;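 active = inhibition of 50% or more, scaled per plate between neutral and stimulator controls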
GRIN3A LBD mod = modulators (binders) of human NR3A ligand-binding domain; NR3A LBD differential scanning fluorimetry, Tm shift; 0% = protein alone, 100% = glycine-bound protein; Tm shift relative to glycine control, % at 25 µM; 340,000 compounds, 2.5% hits; AID 1259313;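 active = melting temperature shift of at least 10% of the positive control shift, at one fixed dose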
EBV gp42 inh = blocks Epstein-Barr virus glycoprotein 42 binding | 220,000 compounds, 0.42% hits | Fluorescence polarization binding assay, mP read-out | AID 1085 | inhibition, % (tested at 21.74 µM); in the data active = inhibition above about 50%
Target sequence (Q1HVG2 whole entry, looked up): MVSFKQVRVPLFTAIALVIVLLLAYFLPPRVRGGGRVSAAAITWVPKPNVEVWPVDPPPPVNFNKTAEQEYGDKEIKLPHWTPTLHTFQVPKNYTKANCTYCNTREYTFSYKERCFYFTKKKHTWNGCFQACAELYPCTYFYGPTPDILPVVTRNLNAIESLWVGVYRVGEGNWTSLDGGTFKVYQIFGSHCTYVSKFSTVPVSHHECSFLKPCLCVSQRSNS
CHOP inhibitor = CHOP inhibition in unfolded protein response; CHO-K1 CHOP-promoter luciferase, tunicamycin-induced, 15-18 h; inhibition, % at 10 µM; 220,000 compounds, 3.8% hits;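 active = compounds that reduced the stress-induced luciferase reporter signal by more than about 70% of percent inhibition, limit read from the data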
TbMetRS inhib = Trypanosoma brucei MetRS inhibition. 360,000 compounds, 0.4% hits. inhibition, % at 11.9 µM. purified T. brucei MetRS, ATP depletion, Kinase-Glo luminescence;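 active = inhibition above a per-plate cutoff of the control wells' mean inhibition plus 3 SD, cut at about 5.5% in these data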
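technique = Kinase-Glo luminescence, ATP depletion format | system = purified MetRS (methionyl-tRNA synthetase) enzyme from Trypanosoma brucei | timing = 15 min preincubation, 2 h reaction, all 25 °C | evaluation = percent inhibition versus plate control medians | dosing = single dose, 11.9 µM final nominal, 0.9% final DMSO | also added = substrates ATP, L-methionine and bulk Escherichia coli tRNA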
A number is an active result; – = inactive; · = no result shown. Sampled rows, rich in hits. Any-hit rate of the full collection: about 6.4%.

SMILES	WT yeast gro inh	MPTP inh	GRIN3A LBD mod	EBV gp42 inh	CHOP inhibitor	TbMetRS inhib
O=C(CCN1C(=O)S/C(=C/c2ccc(Cl)cc2)C1=O)N1CCOCC1	–	–	–	–	–	–
CCN(CC)CCCNC1=C(Cl)C(=O)c2ccccc2C1=O	–	–	–	–	–	–
CCCC1(c2ccccc2)NC(=O)N(CC(=O)Nc2sc(-c3ccccc3)cc2C(=O)OCC)C1=O (stereo not given)	–	–	–	–	85.2	–
COc1ccc(Br)cc1S(=O)(=O)Nc1ccc(Cl)cn1	·	–	–	·	·	–
CCOc1ccc(NC(=O)c2cc3ccccc3cc2O)cc1	·	–	–	–	75	–
COc1ccc(/C=N/NC(=O)COc2ccc(Cl)cc2Cl)cc1Cn1nc(C)cc1C	–	–	–	–	93.0	–
Cc1ccoc1C(=O)NCCNc1ccc(Cl)cc1[N+](=O)[O-]	–	–	–	–	–	–
COc1ccccc1-n1nc(C)cc1N	–	–	–	–	–	–
CNS(=O)(=O)Cc1ccc2[nH]cc(CCN(C)C)c2c1	·	–	–	·	·	–
Cc1cc(NC(=O)Cn2nc(-c3cccs3)ccc2=O)cc(C)c1Br	·	–	–	·	·	–
CSc1ccc(/C=N/NC(=O)c2cc(O)cc(O)c2)cc1	–	–	13.1	–	–	–
CCNc1nc(N)nc(-c2cc(Cl)ccc2O)n1	–	–	–	–	–	–
COc1ccc(NC(=O)c2cc(S(=O)(=O)N3CCCCC3)c[nH]2)cc1Cl	·	–	24.8	·	·	–
COc1ccc(OC)c(C2CC(=O)c3c([nH]c(C(=O)OC(C)C)c3C)C2)c1 (stereo not given)	–	–	–	–	·	–
CC(C)c1ccc(-c2nc(N3CCCCCC3)nc3n[nH]c(N)c23)cc1	–	–	–	–	80	–
CCOc1cc(C2Nc3ccccc3C(=O)N2c2ccccc2OC)ccc1O (stereo not given)	73.5	–	–	–	–	–
CCN(CC)S(=O)(=O)c1ccc(N/N=C(\C)c2ccc3c(c2)OCO3)c([N+](=O)[O-])c1	–	–	–	–	92.5	–
COc1ccc(C(c2nnnn2C2CCCC2)N2CCC(C)CC2)cc1 (stereo not given)	–	–	–	–	83	–
CC(=O)N[C@@H](Cc1c[nH]c2ccccc12)C(=O)OCC(=O)Nc1ccc2c(c1)OCO2	·	–	12	·	·	–
CC(=O)c1cc(-c2ccccc2)n(CCC(=O)NCc2cccs2)c1C	–	–	–	–	–	–
COc1ccc(-c2c(C(F)(F)F)nn(C)c2NC(C)=O)cc1	·	–	–	–	–	–
CN1CCN(S(=O)(=O)c2ccc(SCCOc3ccccc3)nc2)CC1	–	–	–	–	–	–
CN1CCN(Cn2cc(/C=C/C(=O)c3ccccc3)c3ccccc32)CC1	–	–	26	–	–	–
CCC(C)c1ccc(O)c(NC(=S)NC(=O)c2cccnc2)c1 (stereo not given)	–	–	–	–	–	–
C/C(O)=C(/C#N)c1nc2ccccc2[nH]1	–	–	–	–	–	–
SMILES	WT yeast gro inh	MPTP inh	GRIN3A LBD mod	EBV gp42 inh	CHOP inhibitor	TbMetRS inhib
COc1ccc(NC(=S)NC2CCCCCC2)c(OC)c1	64	–	–	–	–	–
CCn1cc(C(=O)N2CCN(c3ccc(OC)cc3)CC2)c(=O)c2cc(S(=O)(=O)N3CCCCC3)ccc21	–	–	–	–	–	–
COCCCNC(=S)N(Cc1ccccc1)Cc1nc2ccccc2c(=O)[nH]1	–	–	–	–	–	–
CCSc1ccc2cc(OC)ccc2[n+]1CC	62.0	–	–	–	–	–
CCOc1ccc(OCC(=O)Nc2cc3c(cc2C(=O)O)OCCCO3)cc1	·	–	–	·	·	–
CNc1oc(-c2cccc3ccccc23)nc1C#N	–	·	–	–	–	–
COc1ccc(NC(=S)Nc2ccccc2)cc1	·	–	–	–	–	–
COc1cccc(NC(=O)CN2C(=O)NC(C)(CCC(C)C)C2=O)c1 (stereo not given)	–	–	–	–	–	–
CSc1ccccc1NC(=O)C(=O)c1c[nH]c2ccccc12	–	–	21.4	–	–	–
Cc1ccc(-c2cc3c(N=O)c4ccccc4c-3n[nH]2)cc1	64	–	–	–	–	–
Cc1ccc(CCNC(=O)C2CC(c3cc(C(F)(F)F)cc(C(F)(F)F)c3)=NO2)cc1 (stereo not given)	·	–	–	–	76	–
COc1cccc2sc(NN)nc12	–	–	–	–	–	–
COC(=O)c1ccc(NC(=O)c2sc3nc(-c4ccccc4)cn3c2C)cc1	–	–	28	–	–	–
COc1nc(Nc2cccc(F)c2)nc(OC)n1	·	–	–	·	·	–
Cc1ccc(C(=O)NC2CCCCCCC2)cc1S(=O)(=O)N1CCOCC1	·	–	34	·	·	–
CC(C)N1CCN(C(=O)c2ccc(NC(=O)c3ccc(Br)o3)cc2)CC1	·	–	–	·	·	–
COc1ccc(OC)c(-c2nc(CN3CCCCC3c3cccnc3)c(C)o2)c1 (stereo not given)	–	–	–	–	–	–
CC(C)(C)c1ccc(-n2nc(C#N)c(Cl)cc2=O)cc1	–	–	–	–	108	–
O=C1CC(c2ccccc2)CCc2sccc2N1 (stereo not given)	–	–	–	–	–	–
C/C(=N\Nc1nc(Cl)c(Cl)cc1Cl)c1ccc(S(=O)(=O)NCc2ccco2)cc1	–	–	–	–	87.2	–
Cn1cccc1C(=O)Nc1nc(-c2ccccn2)cs1	–	–	–	–	–	–
CCOC(=O)C1=C(C)Nc2ccccc2N=C1NC(=O)Cc1ccc(Br)cc1	–	–	–	–	–	–
Cn1c(Oc2ccc(Cl)cc2)c(C=O)c2ccccc21	–	–	15	–	–	–
CC(=O)Nc1ccc(NC(=S)NC(=O)c2cc3ccccc3o2)cc1	–	–	16	–	–	–
COc1ccc(N2CCN(C(=O)CSc3nnc4n3C(C)(C)Cc3ccccc3-4)CC2)cc1	–	–	–	–	–	–
SMILES	WT yeast gro inh	MPTP inh	GRIN3A LBD mod	EBV gp42 inh	CHOP inhibitor	TbMetRS inhib
N/C(=N\OC(=O)c1ccccc1)c1ccccn1	–	–	–	–	86.5	–
CCOc1ccc(NC(=O)CC(=O)Nc2ccc(OCC)cc2)cc1	·	–	–	·	·	–
C=C(C)COc1ccc(-c2nc(N)nc(C)c2Oc2ccccc2OC)c(O)c1	73	–	–	–	85	–
C/C(CCc1oc2ccc(Cl)cc2c1-c1ccc(C)o1)=N\O	–	–	–	–	75	–
CC1CCN(Cc2c(C(=O)N/N=C/c3cc(Cl)ccc3O)nnn2-c2nonc2N)CC1	·	–	–	·	·	–
CCn1c2ccccc2c2cc(/C=N/NC(=O)c3ccccc3)ccc21	–	–	–	–	–	–
COc1cc2c(cc1NC(=O)c1cc(-c3ccncc3)nc3ccccc13)oc1ccccc12	–	–	–	–	85	–
CCn1c(SCC(=O)O)nnc1-c1ccc2[nH]c(C)c(C)c2c1	–	–	–	–	–	–
